Laboratory results: ChEMBL document CHEMBL1131001, “Syntheses and anticholinesterase activities of (3aS)-N1, N8-bisnorphenserine, (3aS)-N1,N8-bisnorphysostigmine, their antipodal isomers, and other potential metabolites of phenserine” (J Med Chem, 1998)

How the values were obtained:
Acetylcholinesterase [1] = biological target: T1, Acetylcholinesterase (Homo sapiens, UniProt P22303); experiment: Anticholinesterase activity against erythrocyte acetylcholinesterase (AChE) in humans.(no detectable activity at 3*10e-5 M)
T1 sequence (P22303 whole entry): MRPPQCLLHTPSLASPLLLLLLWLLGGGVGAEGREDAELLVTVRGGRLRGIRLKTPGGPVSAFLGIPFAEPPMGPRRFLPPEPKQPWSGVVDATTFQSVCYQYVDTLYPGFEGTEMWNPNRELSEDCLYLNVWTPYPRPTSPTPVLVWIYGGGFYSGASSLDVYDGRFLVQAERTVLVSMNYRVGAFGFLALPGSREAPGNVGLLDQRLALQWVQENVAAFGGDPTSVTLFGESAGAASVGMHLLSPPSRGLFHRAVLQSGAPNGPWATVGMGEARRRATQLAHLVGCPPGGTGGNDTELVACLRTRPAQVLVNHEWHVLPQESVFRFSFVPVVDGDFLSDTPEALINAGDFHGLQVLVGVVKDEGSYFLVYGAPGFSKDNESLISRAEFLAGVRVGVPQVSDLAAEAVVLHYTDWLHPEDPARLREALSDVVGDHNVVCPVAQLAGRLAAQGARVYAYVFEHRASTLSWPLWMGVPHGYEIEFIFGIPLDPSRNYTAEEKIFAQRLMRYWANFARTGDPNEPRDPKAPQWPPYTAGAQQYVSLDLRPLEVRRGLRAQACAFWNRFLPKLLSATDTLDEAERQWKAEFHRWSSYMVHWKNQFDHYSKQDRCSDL

Cholinesterase [2] = biological target: T2, Cholinesterase (Homo sapiens, UniProt P06276); experiment: Anticholinesterase activity against plasma Butyrylcholinesterase (BChE) in humans.(no detectable activity at 3*10e-5 M); type: cell-free
T2 sequence (P06276 whole entry): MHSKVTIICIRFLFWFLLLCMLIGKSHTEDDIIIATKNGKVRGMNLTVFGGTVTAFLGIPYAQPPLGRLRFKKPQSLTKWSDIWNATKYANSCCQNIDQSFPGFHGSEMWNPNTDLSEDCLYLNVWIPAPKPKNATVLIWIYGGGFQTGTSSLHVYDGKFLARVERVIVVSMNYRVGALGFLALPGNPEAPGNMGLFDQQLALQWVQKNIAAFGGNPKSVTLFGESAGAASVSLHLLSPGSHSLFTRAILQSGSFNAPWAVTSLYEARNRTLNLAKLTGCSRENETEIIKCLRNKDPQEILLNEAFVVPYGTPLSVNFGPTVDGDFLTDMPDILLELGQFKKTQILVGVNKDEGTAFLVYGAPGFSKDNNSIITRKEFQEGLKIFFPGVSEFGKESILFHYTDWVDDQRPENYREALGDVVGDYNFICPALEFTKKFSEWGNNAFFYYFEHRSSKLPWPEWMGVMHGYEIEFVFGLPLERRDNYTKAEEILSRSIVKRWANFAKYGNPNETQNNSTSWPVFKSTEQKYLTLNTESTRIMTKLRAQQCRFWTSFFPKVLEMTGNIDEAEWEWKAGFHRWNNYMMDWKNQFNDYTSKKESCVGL

Acetylcholinesterase [3] = biological target: T1, Acetylcholinesterase; experiment: Anticholinesterase activity against erythrocyte acetylcholinesterase (AChE) in humans.
Outline: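 Human red blood cells, freshly collected, were washed five times in isotonic saline, lysed in 0.1 M Na3PO4 pH 7.4 with 0.5% Triton-X, and diluted 1:200. Compounds in half-log dilutions from 0.3 nM were preincubated with enzyme for 30 min at room temperature in pH 8.0 phosphate.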

Cholinesterase [4] = biological target: T2, Cholinesterase; experiment: Anticholinesterase activity against plasma Butyrylcholinesterase (BChE) in humans.; type: cell-free

Row | SMILES | IC50 (Acetylcholinesterase [1]) | IC50 (Cholinesterase [2]) | IC50 (Acetylcholinesterase [3]) [nM] | IC50 (Cholinesterase [4]) [nM]
1 | C[C@]12CCN(Cc3ccccc3)C1N(Cc1ccccc1)c1ccc(OC(=O)Nc3ccccc3)cc12 (stereo not given in full) | No detectable activity | No detectable activity |  | 
2 | CNC(=O)Oc1ccc2c(c1)[C@]1(C)CCN(Cc3ccccc3)C1N2Cc1ccccc1 (stereo not given in full) |  |  | 1090 | 8.1
3 | CNC(=O)Oc1ccc2c(c1)[C@@]1(C)CCNC1N2 (stereo not given in full) |  |  | 1490 | 237
4 | C[C@@]12CCN(Cc3ccccc3)C1N(Cc1ccccc1)c1ccc(OC(=O)Nc3ccccc3)cc12 (single isomer, unassigned; (-)) |  |  | 41100 | 513
5 | C[C@@]12CCNC1Nc1ccc(OC(=O)Nc3ccccc3)cc12 (stereo not given in full) |  |  |  | 897
6 | CN1c2ccc(OC(=O)Nc3ccccc3)cc2[C@]2(C)CCNC12 (stereo not given in full) |  |  |  | 612
7 | C[C@]12CCNC1Nc1ccc(OC(=O)Nc3ccccc3)cc12 (stereo not given in full) |  |  | 231 | 952
8 | CN1CC[C@@]2(C)c3cc(O)ccc3N(C)[C@@H]12 | No detectable activity | No detectable activity |  | 
9 | CNC(=O)Oc1ccc2c(c1)[C@@]1(C)CCN(Cc3ccccc3)C1N2Cc1ccccc1 (stereo not given in full) |  |  | 3560 | 776
10 | CN1CC[C@@]2(C)C3=CC(=O)C(=O)C=C3N(C)C12 (stereo not given in full) | No detectable activity | No detectable activity |  | 
11 | CNC(=O)Oc1ccc2c(c1)[C@]1(C)CCNC1N2 (stereo not given in full) |  |  | 10.9 | 2.4
